Source: PubChem BioAssay
A selection: hits, their analogues and other compounds. The true share with any hit is near 4.4%.
EBI2 antag – antagonists of human EBI2 receptor; P32249; 0.81% of 360,000 active; inhibition, % at 5 µM; EBI2 beta-arrestin recruitment, luminescence, 7a,25-OHC stimulated; in the data active = inhibition above about 38%;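 note: enzyme fragment complementation signal reports receptor beta-arrestin coupling in cells; 0% = agonist plus DMSO wells and 100% = wells without agonist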
Target sequence (P32249 whole entry, looked up, the tested form may be a part): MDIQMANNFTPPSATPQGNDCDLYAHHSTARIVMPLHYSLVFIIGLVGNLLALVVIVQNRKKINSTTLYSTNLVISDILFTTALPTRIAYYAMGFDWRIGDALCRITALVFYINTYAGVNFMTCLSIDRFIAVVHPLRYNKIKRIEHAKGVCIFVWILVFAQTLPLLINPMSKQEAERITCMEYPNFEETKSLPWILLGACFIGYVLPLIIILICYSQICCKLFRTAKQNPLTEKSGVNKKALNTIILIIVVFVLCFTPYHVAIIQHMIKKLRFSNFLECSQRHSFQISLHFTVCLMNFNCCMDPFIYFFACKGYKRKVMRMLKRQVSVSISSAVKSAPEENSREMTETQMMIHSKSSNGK
NR3A LBD binder – modulates the human NR3A ligand-binding domain; NR3A LBD differential scanning fluorimetry, Tm shift; 0% = protein alone, 100% = glycine-bound protein; Tm shift relative to glycine control, % at 25 µM; AID 1259313; 2.5% of 340,000 active;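 active = melting temperature shift of at least 10% of the positive control shift, at one fixed dose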
MPTP block – inhibitors of mitochondrial permeability transition pore. inhibition, % at 10 µM. AID 602449. 1.4% of 360,000 active. isolated mouse mitochondria, Ca2+ swelling absorbance, 30 min;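 active = inhibition of 50% or more, scaled per plate between neutral and stimulator controls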;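 note: 0% = DMSO wells given calcium and 100% = 1 mM EGTA wells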
SENP1 inh – inhibitors of human SENP1 SUMO protease catalytic domain | Q9P0U3 | recombinant SENP1 catalytic domain, CyPet-SUMO1-YPet FRET cleavage | inhibition, % at 10 µM | 0.21% of 360,000 active;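 active = inhibition at least 30% at 10 µM, raw YFP signal under a set limit, fluorescence ratio 0.5 to 1.5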;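 note: 0% = enzyme with DMSO and 100% = no enzyme wells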
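Material: hSENP1 catalytic domain, recombinant; medium: Tris pH 8 with BME, BSA, NP40 and catalase; compound: single concentration of 10 µM compound, 0.5% DMSO final; technique: FRET read of cyan and yellow fluorescence; timing: 50 min enzyme reaction, room temperature, light-protected; reagent: SFCypet-SUMO1-SFYpet substrate at 25 nM; control set: no-enzyme low, enzyme-DMSO high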
* marks the source's active call; other numbers are inactive results; · = no result shown.

SMILES	EBI2 antag	NR3A LBD binder	MPTP block	SENP1 inh
CN(C)CCNC(=S)Nc1ccc(-c2nc3ccccc3[nH]2)cc1	-2.7	5.0	-1.0	-0.6
Brc1ccc(-c2ccc(/C=N/Nc3nc4ccccc4[nH]3)o2)cc1	9.3	30.9*	5.7	-26.7
CC(C)n1c(O)c(/C=C2\C=NN=C2c2ccccc2)sc1=S	-0.2	10.9*	19.1	-4.7
CC(C)=CC(=O)Nc1ccc(OCc2ccccc2)cc1	-6.4	28.4*	2.3	-2.0
Clc1nssc1=Nc1nncs1	-2.8	25.0*	2.5	-1.8
O=C(COC(=O)CCCOc1ccc(Cl)cc1Cl)NCc1ccc(F)cc1	-10.9	-10.3	3.4	-1.5
COc1ccc(N2C(=O)C3C4C=CC(c5ccccc5)(C3C2=O)C2C(=O)N(c3ccc(OC)cc3)C(=O)C42)cc1 (stereo unspecified)	1.1	12.1*	-1.3	-1.4
COc1ccc(N=C2SC(CC(=O)Nc3cccc(Cl)c3)C(=O)N2Cc2ccco2)cc1 (stereo unspecified)	30.0	11.8*	5.4	-8.0
CC(=O)Nc1ccc(NC(=S)Nc2ccccc2)cc1	-1.7	-6.7	-0.5	2.4
CN1CCN(C(=O)CN(c2cccc(Br)c2)S(=O)(=O)c2ccccc2)CC1	1.1	0.0	-1.5	-0.5
O=C(CC1C(=O)NCCN1C(=O)Nc1ccc(C(F)(F)F)cc1)Nc1ccc(F)cc1 (stereo unspecified)	-16.3	14.2*	-4.3	0.6
CN1CC(c2ccccc2)Oc2ccccc2C1=S (stereo unspecified)	-11.4	-0.1	4.0	-1.9
N#CCn1cc(/C=N/NC(=O)c2cc3c(ccc4ccccc43)o2)c2ccccc21	-4.1	24.8*	0.6	-59.0
CCOc1cc(Br)c(Br)c(C=Nc2ccc(NC(C)=O)cc2)c1O	19.9	-4.9	-0.3	41.2*
Cc1[nH]nc2c1C(c1ccc(-c3ccc(Cl)cc3)o1)C(C#N)=C(N)O2 (stereo unspecified)	-8.7	14.4*	5.2	-24.9
COc1ccc2nnc(-c3ccc(C(F)(F)F)cc3)n2n1	6.1	0.4	3.3	-2.9
Cc1cc(=O)[nH]c(SCC(=O)Nc2ncc(S(=O)(=O)c3ccc([N+](=O)[O-])cc3)s2)n1	4.0	-3.1	1.6	2.5
COc1cc2oc3ccccc3c(=O)c2cc1OC	-1.1	-4.4	0.4	1.5
O=C(CCSCCc1ccccn1)Nc1ccc(Cl)cn1	17.7	-2.0	0.1	2.5
CCCCCc1ccc(-c2nnc(N)s2)cc1	8.1	0.3	-1.4	-3.3
Cc1cccc(NS(=O)(=O)c2nnc(NC(=O)c3ccc(Cl)cc3)s2)c1	8.6	-2.5	0.7	-0.5
CC(C)Cc1nc2oc3c(N4CCN(CCO)CC4)ncnc3c2c2c1CCCC2	51.2*	-4.2	-3.4	-21.8
COc1ccc(NC(=O)CSc2nnc(Cc3cccn3C)n2-c2ccc(C)cc2)cc1OC	-8.3	1.1	-1.5	-1.1
Cn1[nH]c(CSc2ccc(Cl)cc2)cc1=O	-1.9	-1.5	3.0	0.1
O=C(Nc1ccccc1Cl)c1ccccc1Oc1ccc(C(F)(F)F)cc1[N+](=O)[O-]	5.8	11.8*	3.4	-5.3
SMILES	EBI2 antag	NR3A LBD binder	MPTP block	SENP1 inh
O=C(CCC1CCCC1)NCCCNC(=O)CCC1CCCC1	-6.9	-1.7	-0.3	-1.0
O=C(O)CN1C(=O)/C(=C\c2cc(Br)ccc2OCc2ccc(Cl)cc2Cl)SC1=S	-3.0	29.4*	4.0	2.3
COc1cccc(/C=C/C(=O)c2cccc([N+](=O)[O-])c2)c1OC	5.5	10.2*	-2.0	0.0
O=C(CNC(=O)c1ccccc1F)OC(C(=O)Nc1cc(C(F)(F)F)ccc1Cl)c1ccccc1 (stereo unspecified)	4.1	-3.7	14.4	1.9
COc1ccc(NC(=O)c2cccc(Oc3ccccc3)c2)cn1	-7.1	-2.4	0.4	3.0
O=C(Cc1ccccc1)Nc1ccc(C(=O)Nc2ccc(O)cc2)cc1	12.3	35.2*	-1.8	-1.2
CCN(CC)c1ccc(C=Nc2ccc(N(C)C)cc2)c(O)c1	13.3	0.8	24.1	-22.2
CCc1c(C)sc(NC(=S)N2CC(C)OC(C)C2)c1C(=O)OC (stereo unspecified)	9.0	13.4*	2.1	-1.3
Cc1ccc(-c2nc(N=Nc3ccc(O)cc3)n[nH]2)cc1	9.7	1.0	1.7	-0.7
N#Cc1ccccc1N/C=C/C(=O)c1ccc(Cl)cc1	2.0	35.8*	5.9	-7.5
